ChEMBL document CHEMBL1133737, “Topoisomerase I-mediated antiproliferative activity of enantiomerically pure fluorinated homocamptothecins” (J Med Chem, 2000)

Assays:
[1] = target: T1, DNA topoisomerase 1 (Homo sapiens) (UniProt P11387); test: Stimulation of pKMp27 DNA cleavage by human DNA topoisomerase I in presence of 0.1 uM of compound
T1 sequence (whole entry): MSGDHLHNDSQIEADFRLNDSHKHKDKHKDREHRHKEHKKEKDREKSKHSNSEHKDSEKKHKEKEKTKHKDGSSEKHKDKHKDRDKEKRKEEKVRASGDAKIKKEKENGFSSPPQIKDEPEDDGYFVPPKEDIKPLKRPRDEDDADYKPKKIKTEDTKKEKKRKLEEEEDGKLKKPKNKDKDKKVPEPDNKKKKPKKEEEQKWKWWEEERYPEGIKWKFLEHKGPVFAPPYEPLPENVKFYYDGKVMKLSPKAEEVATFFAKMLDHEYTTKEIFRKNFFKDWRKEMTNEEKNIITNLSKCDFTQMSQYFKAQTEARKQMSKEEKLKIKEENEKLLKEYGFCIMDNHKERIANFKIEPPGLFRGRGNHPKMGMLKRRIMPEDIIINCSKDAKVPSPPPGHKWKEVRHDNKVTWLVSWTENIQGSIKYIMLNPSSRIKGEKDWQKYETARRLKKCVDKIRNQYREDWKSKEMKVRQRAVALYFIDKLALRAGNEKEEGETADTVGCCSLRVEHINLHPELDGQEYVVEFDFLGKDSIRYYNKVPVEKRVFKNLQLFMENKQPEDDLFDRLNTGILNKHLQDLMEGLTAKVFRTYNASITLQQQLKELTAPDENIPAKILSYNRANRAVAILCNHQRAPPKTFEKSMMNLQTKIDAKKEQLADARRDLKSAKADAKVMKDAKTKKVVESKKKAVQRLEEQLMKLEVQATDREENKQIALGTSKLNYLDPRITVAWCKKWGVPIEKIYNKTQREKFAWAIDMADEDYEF
In short: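 Human Topo I incubated with supercoiled plasmid pKMp27 DNA and 0.1 µM drug. Products resolved on agarose gel containing ethidium bromide. Nicked DNA fraction quantified and stimulation calculated as (N−N0)/N0, where N and N0 are the nicked fractions with and without drug. Values compiled from quantitative analysis of three gels.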

T-24 = test: Cytotoxicity against T24 tumor cell line determined by WST-1 assay; assay type: functional, cell-based; conditions: Homo sapiens
In short: (§1)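 Cells exposed to drug for 72 h; surviving cells measured colorimetrically with soluble tetrazolium WST-1. IC50 is the mean of triplicate determinations. HT29 and A549 sourced from ATCC. T24r was derived from T24 bladder carcinoma by prolonged exposure to vinorelbine, PE1001 and doxorubicin, and is multidrug resistant through Pg-P overexpression. A549 is resistant through MRP overexpression.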

HT-29 = test: Cytotoxicity against HT-29 tumor cell line determined by WST-1 assay; assay type: functional, cell-based; conditions: Homo sapiens; in short: as §1
A549 = test: Cytotoxicity against A549 tumor cell line determined by WST-1 assay; assay type: functional, cell-based; conditions: Homo sapiens; in short: as §1

## CC[C@@]1(O)CC(=O)OCc2c1cc1n(c2=O)Cc2cc3cccc(F)c3nc2-1
[1]
  Stimulation: 7.3
T-24
  IC50: 22 nM
HT-29
  IC50: 190 nM
A549
  IC50: 130 nM

## CC[C@@]1(O)CC(=O)OCc2c1cc1n(c2=O)Cc2cc3c(F)cc(F)cc3nc2-1
[1]
  Stimulation: 30
T-24
  IC50: 0.32 nM
HT-29
  IC50: 10 nM
A549
  IC50: 1.9 nM

## CC[C@@]1(O)CC(=O)OCc2c1cc1n(c2=O)Cc2cc3c(F)cccc3nc2-1
[1]
  Stimulation: 18
T-24
  IC50: 1.6 nM
HT-29
  IC50: 20 nM
A549
  IC50: 17 nM

## CC[C@@]1(O)CC(=O)OCc2c1cc1n(c2=O)Cc2cc3ccccc3nc2-1 [HOMOCAMPTOTHECIN]
[1]
  Stimulation: 21
T-24
  IC50: 3.3 nM
HT-29
  IC50: 30 nM
A549
  IC50: 26 nM

## CC[C@@]1(O)CC(=O)OCc2c1cc1n(c2=O)Cc2cc3cc(F)ccc3nc2-1
[1]
  Stimulation: 17
T-24
  IC50: 4.5 nM
HT-29
  IC50: 27 nM
A549
  IC50: 22 nM

## CC[C@@]1(O)CC(=O)OCc2c1cc1n(c2=O)Cc2cc3ccc(F)cc3nc2-1
[1]
  Stimulation: 29
T-24
  IC50: 0.17 nM
HT-29
  IC50: 11 nM
A549
  IC50: 2.9 nM

## CC[C@@]1(O)CC(=O)OCc2c1cc1n(c2=O)Cc2cc3cc(F)c(F)cc3nc2-1 [DIFLOMOTECAN]
[1]
  Stimulation: 32
T-24
  IC50: 0.4 nM
HT-29
  IC50: 8.4 nM
A549
  IC50: 3.4 nM

## CC[C@@]1(O)C(=O)OCc2c1cc1n(c2=O)Cc2cc3ccccc3nc2-1 [CAMPTOTHECIN]
[1]
  Stimulation: 8.2
T-24
  IC50: 88 nM
HT-29
  IC50: 80 nM
A549
  IC50: 67 nM
